Experimental data gathered from unrelated publications.
Compare with care: the assays were run in different laboratories. In brackets after ≈: the same amount, converted by molar mass.
Organism: Staphylococcus aureus

For `C#CCCCCC(=O)N1CCN(c2ccccc2)CC1`, the MIC was > 100 µM (microbial growth; NCTC8325).
`CN[C@H](CC(C)C)C(=O)N[C@H]1C(=O)N[C@@H](CC(N)=O)C(=O)N[C@H]2C(=O)N[C@H]3C(=O)N[C@H](C(=O)N[C@H](C(=O)O)c4cc(O)cc(O)c4-c4cc3ccc4O)[C@H](O)c3ccc(c(Cl)c3)Oc3cc2cc(c3O[C@@H]2O[C@H](CO)[C@@H](O)[C@H](O)[C@H]2O[C@H]2C[C@](C)(N)[C@H](O)[C@H](C)O2)Oc2ccc(cc2Cl)[C@H]1O` has an inhibition zone of 18 mm (microbial growth, disc diffusion; ATCC29213; 62.5 µg/disc, 24 h).
The inhibition zone of `Cc1ccc2nc(-n3nc(C(C)C)c4c3-c3ccccc3C4=O)sc2c1` is reported as 14 mm (microbial growth, well diffusion; NCIM5021; 1000 µg/mL).
`C[C@@H]1CCN(C(=O)CC#N)C[C@@H]1N(C)c1ncnc2[nH]ccc12` gave an MIC of > 30 µM (microbial growth; NCTC8325).
With `COc1ccc2nc(-n3nc(C)c4c3-c3ccccc3C4=O)sc2c1` the inhibition zone was 12 mm (microbial growth, well diffusion; NCIM5021; 250 µg/mL).
The MIC80 of `O=C(Sc1cccccc1=O)c1ccccc1C(F)(F)F` is reported as 100 µM (≈ 31 µg/mL) (microbial growth, broth dilution; ATCC29213).
`O=C1NC(=S)S/C1=C\c1ccc(-c2ccc(N(c3ccccc3)c3ccccc3)cc2)c2ccccc12` gave an MBC of > 1000 µg/mL (microbial killing, broth dilution; ATCC25923).
With `Cc1ccc2nc(-n3nc(C)c4c3-c3ccccc3C4=O)sc2c1` the inhibition zone was 11 mm (microbial growth, well diffusion; NCIM5021; 125 µg/mL).
`Cc1cc2c(F)c(Oc3ncnn4cc(OC[C@@H](C)O)c(C)c34)ccc2[nH]1` gave an MIC of > 30 µM (microbial growth; NCTC8325).
`O=C(O)CN1C(=O)/C(=C/c2ccc(-c3ccc(N(c4ccccc4)c4ccccc4)cc3)c3ccccc23)SC1=S` has an MBC of > 1000 µg/mL (microbial killing, broth dilution; ATCC25923).
`CC(=O)NC[C@H]1CN(c2ccc(N3CCOCC3)c(F)c2)C(=O)O1` gave an MBC of 16 µM (microbial killing, broth dilution; NRS107).
The inhibition zone of `Cc1nn(-c2nc3ccccc3s2)c2c1C(=O)c1ccccc1-2` is reported as 9 mm (microbial growth, well diffusion; NCIM5021; 125 µg/mL).
With `O=c1cccccc1SSc1cccccc1=O` the MIC80 was > 100 µM (microbial growth, broth dilution; ATCC29213).
`O=C1NC(=S)S/C1=C\c1c2ccccc2c(-c2ccc(N(c3ccccc3)c3ccccc3)cc2)c2ccccc12` gave an MBC of > 1000 µg/mL (microbial killing, broth dilution; ATCC6538).
With `CC(C)Cc1nn(-c2nc3ccc(Cl)cc3s2)c2c1C(=O)c1ccccc1-2` the inhibition zone was 10 mm (microbial growth, well diffusion; NCIM5021; 250 µg/mL).
With `O=C1NC(=S)S/C1=C\c1ccc(-c2ccc(N(c3ccccc3)c3ccccc3)cc2)cc1` the MBC was > 1000 µg/mL (microbial killing, broth dilution; ATCC6538).
The inhibition zone of `Cc1ccc2nc(-n3nc(CC(C)C)c4c3-c3ccccc3C4=O)sc2c1` is reported as 11 mm (microbial growth, well diffusion; NCIM5021; 125 µg/mL).
`C=CC(=O)Nc1cccc(Sc2nc(Nc3ccc(N4CCN(C)CC4)cc3)ncc2Cl)c1` has an MIC of > 30 µM (microbial growth; NCTC8325).
The inhibition zone of `CC1(c2ccccc2O)Nn2c(nc(-c3ccc(Cl)cc3)c(C#N)c2=O)N1C(Cc1c[nH]c2ccccc12)C(=O)O` (centres unmarked) is reported as 35 mm (microbial growth; ATCC25923; 15 µg/mL, 24 h).
`CCN(CCO)CCCOc1ccc2c(Nc3cc(CC(=O)Nc4cccc(F)c4)[nH]n3)ncnc2c1` gave an MIC of > 30 µM (microbial growth; NCTC8325).
The IC50 of `C#CCCCCCCCCCCCC(O)CC(O)CO` (centres unmarked) is reported as 3.26 µg/mL (≈ 11.5 µM) (microbial growth, broth dilution; ATCC29213).
For `CN(C[C@@H]1COCCO1)S(=O)(=O)Nc1ccc2ccc3ncc(-c4cnn(C)c4)cc3c(=O)c2c1`, the MIC was 30 µM (microbial growth; NCTC8325).
For `CCOC(=O)C1=C(C)N2NC(C)(c3ccccc3O)N(C(Cc3c[nH]c4ccccc34)C(=O)O)C2=NC1c1ccc(Cl)cc1` (centres unmarked), the inhibition zone was 30 mm (microbial growth; ATCC25923; 15 µg/mL, 24 h).
The MIC80 of `CC[C@H](C)[C@H](NC(=O)OCC1c2ccccc2-c2ccccc21)C(=O)Sc1cccccc1=O` is reported as > 100 µM (microbial growth, broth dilution; ATCC29213).
`Cc1cc(Nc2cc(CN3CCOCC3)c3nc(C)c(Cc4ccc(Cl)cc4F)n3n2)n[nH]1` has an MIC of 30 µM (microbial growth; NCTC8325).
For `C#CCCCCCCCCC=CCC(O)CC(O)CO` (centres unmarked), the IC50 was > 200 µg/mL (microbial growth, broth dilution; ATCC33591 MRSA; drug-resistant strain).
The MBC of `O=C(O)CN1C(=O)/C(=C/c2c3ccccc3c(-c3ccc(N(c4ccccc4)c4ccccc4)cc3)c3ccccc23)NC1=S` is reported as > 1000 µg/mL (microbial killing, broth dilution; ATCC43300).
The MIC90 of `COc1c(N2C[C@@H]3CCCN[C@@H]3C2)c(F)cc2c(=O)c(C(=O)O)cn(C3CC3)c12` is reported as 0.24 µg/mL (≈ 0.598 µM) (microbial growth; ATCC700699).
`O=C(O)CN1C(=O)/C(=C/c2ccc(-c3ccc(N(c4ccccc4)c4ccccc4)cc3)cc2)SC1=S` gave an MBC of 7.8 µg/mL (microbial killing, broth dilution; ATCC43300).
The inhibition of `CC1(C)S[C@@H]2[C@H](NC(=O)[C@H](N)c3ccccc3)C(=O)N2[C@H]1C(=O)O` is reported as 100% (microbial growth, agar dilution; ATCC29213; 26.93 µM).
`Cc1ccc2nc(-c3ccncc3)[nH]c2c1` gave an MIC of 64 µg/mL (microbial growth, broth dilution; ATCC29213 MSSA).
`Cc1nc(Nc2ncc(C(=O)Nc3c(C)cccc3Cl)s2)cc(N2CCN(CCO)CC2)n1` gave an MIC of > 30 µM (microbial growth; NCTC8325).
`CC(C)c1nn(-c2nc3ccc(Cl)cc3s2)c2c1C(=O)c1ccccc1-2` gave an inhibition zone of 12 mm (microbial growth, well diffusion; NCIM5021; 1000 µg/mL).
With `CCOc1ccc(-c2nc3ccc(C)cc3[nH]2)cc1` the MIC was 128 µg/mL (microbial growth, broth dilution; ATCC29213 MSSA).
`CCCCCCCCCCCCCC(O)CC(O)CO` (centres unmarked) gave an IC50 of 8.26 µg/mL (≈ 28.6 µM) (microbial growth, broth dilution; ATCC33591 MRSA; drug-resistant strain).
`O=c1cccccc1Sc1cccccc1=O` has an MIC80 of > 100 µM (microbial growth, broth dilution; ATCC29213).
`O=C(O)CN1C(=O)/C(=C/c2c3ccccc3c(-c3ccc(N(c4ccccc4)c4ccccc4)cc3)c3ccccc23)SC1=S` gave an MBC of > 1000 µg/mL (microbial killing, broth dilution; ATCC25923).
With `COc1ccc2nc(-n3nc(C(C)C)c4c3-c3ccccc3C4=O)sc2c1` the inhibition zone was 11 mm (microbial growth, well diffusion; NCIM5021; 1000 µg/mL).
